Only some compounds are listed: those with a hit (about 1.5% of all), similar ones and a draw of the others.
CXCR6 inh = CXCR6 receptor inhibitors, primary screen, cell-based, beta-arrestin, luminescence, CHO-K1 PathHunter, 1536-well; C-X-C chemokine receptor type 6 (Homo sapiens), O00574; inhibition, % at 20 µM; hit rate 0.36% among 360,000; AID 602244, 2012; in the data active = inhibition above about 34%, passing the limit was not always enough;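 also: antagonist mode with CXCL16 agonist at 10 nM final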
APJ agonist = agonists of human apelin receptor APJ, primary screen, CHO-K1 cells, PathHunter beta-arrestin, luminescence; 0% DMSO wells, 100% apelin; activation, % at 20 µM; hit rate 0.11% among 330,000; AID 2520, 2010;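 active = activation more than six SD over the plate average, tested at 20 µM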
Target sequence (P35414 whole entry, looked up): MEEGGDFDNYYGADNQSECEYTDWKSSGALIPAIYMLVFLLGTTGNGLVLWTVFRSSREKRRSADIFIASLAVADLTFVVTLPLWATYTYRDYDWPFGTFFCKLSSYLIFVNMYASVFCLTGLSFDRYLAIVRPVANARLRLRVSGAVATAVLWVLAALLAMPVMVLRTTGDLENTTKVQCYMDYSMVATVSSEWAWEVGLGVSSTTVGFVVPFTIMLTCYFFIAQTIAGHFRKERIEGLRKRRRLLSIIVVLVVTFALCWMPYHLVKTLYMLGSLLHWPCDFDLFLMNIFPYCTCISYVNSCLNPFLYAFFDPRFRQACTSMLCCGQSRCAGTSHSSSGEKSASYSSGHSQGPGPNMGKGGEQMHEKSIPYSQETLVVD
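Assay system: CHO-K1 cells stably expressing ProLink-tagged human APJ and arrestin–beta-gal acceptor. Compound dosing: 20 µM single point, 1% DMSO. Times: 16-18 h seeding, 90 min dark compound exposure, 60 min detection. Detection: beta-gal luminescence. Evaluation: APJ–arrestin association signal. Controls: negative DMSO alone, positive Apelin-13 at 10 nM.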
CCR6 antagonist = CCR6 receptor antagonists, primary screen, cell-based, CHO-K1, luminescence, beta-arrestin, uHTS | C-C chemokine receptor type 6 (Homo sapiens), P51684 | CHO-K1 CCR6 PathHunter beta-arrestin, CCL20-stimulated | inhibition, % at 20 µM | hit rate 0.49% among 340,000 | AID 493098, 2011;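 active = compounds whose inhibition of the agonist-driven luminescence signal at 20 µM reaches about 50%, limit read from the data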;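 also: cells stimulated with CCL20 at 14 nM final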
APJ antagonist = antagonists of human apelin receptor APJ, primary screen, CHO-K1 cells, beta-arrestin complementation, luminescence; P35414; inhibition, % at 20 µM; hit rate 0.32% among 330,000; AID 2521, 2010;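 active = inhibition above about 40% at 20 µM, limit read from the data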;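 also: cells challenged with 10 nM apelin-13 agonist together with compound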
EBI2 antag = EBI2 receptor antagonists, beta-arrestin recruitment, primary screen, cell-based, luminescence, 7a,25-OHC stimulation, uHTS; G-protein coupled receptor 183 (Homo sapiens), P32249; 7a,25-OHC stimulated; inhibition, % at 5 µM; hit rate 0.81% among 360,000; AID 651636, 2012; in the data active = inhibition above about 38%;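 also: enzyme fragment complementation signal reports receptor beta-arrestin coupling in cells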
hiPSC survival = enhancers of single-cell hiPSC survival, primary screen, ATPlite luminescence; 100% = ROCK inhibitor wells, 0% = DMSO; survival enhancement, % at 20 µM; hit rate 0.044% among 360,000; AID 602274, 2012; in the data active = survival enhancement above about 18%;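 also: cells exposed to compounds for 16 hours before the ATP read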
EBI2 conf = EBI2 antagonist hit retest, beta-arrestin, confirmation, cell-based, single concentration, luminescence, 7a,25-OHC stimulation. shares compounds with EBI2 antag. 7a,25-OHC antagonism. inhibition, % at 5 µM. hit rate 29% among 2,400. AID 651997, 2013;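 active = inhibition of at least 50%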
EBI2 ag = EBI2 agonist activity of antagonist hits, confirmation, counter-screen for EBI2 antagonist project, cell-based, single concentration, agonist mode, luminescence; shares compounds with EBI2 antag; EBI2-expressing cells, 60 min; 0% vehicle, 100% 7α,25-dihydroxycholesterol control; activation, % at 5 µM; 2,400 tested, under 10 active; AID 652000, 2013;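 active = activation of at least 50%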
bGal counter = E. coli beta-galactosidase enzyme inhibition, confirmation, counter-screen for EBI2 antagonist project, biochemical, luminescence, single concentration; shares compounds with EBI2 antag; purified beta-galactosidase, luminescent Galacton Star, 15 min; inhibition, % at 5 µM; hit rate 1% among 2,400; AID 652176, 2013;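 active = replicate-average signal at least 3 plate SD below neutral wells, shown as high inhibition, flagging enzyme-inhibiting false positives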;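 also: higher means stronger loss of beta-gal luminescence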
Large screens that a line does not name were inactive (follow-up assays come after a bar, where shown).

Cc1cc(SCC(=O)N/N=C/c2cccnc2)nc2c(C)cccc12	EBI2 antag 65 | EBI2 conf inactive | EBI2 ag inactive | bGal counter inactive
CN(C(=O)c1cccc(Nc2ccc(-c3ccc4c(c3)OCCO4)nn2)c1)C1CCCCC1	EBI2 antag 42 | EBI2 conf inactive | EBI2 ag inactive | bGal counter inactive
Cc1ccc(N/C=C(/C#N)c2ccsc2)cc1	none
COc1ccc(C(=O)OC2C(OC)OCC(O)C2O)cc1 (stereo not drawn)	none (no result: APJ agonist, APJ antagonist)
O=C(COc1ccccc1)Nc1ccc2c(c1)C(=O)N(CC1CCCO1)C2=O (stereo not drawn)	EBI2 antag 45.0 | EBI2 conf inactive | EBI2 ag inactive | bGal counter inactive
O=C(/C=C/c1ccccc1)N1CCN(C(=O)c2ccco2)CC1	EBI2 antag 63 | EBI2 conf inactive | EBI2 ag inactive | bGal counter inactive
Cc1cccn2c(=O)c3cc(C(=O)NC4CCCC4)n(C)c3nc12	none
CCOc1ccc(Br)cc1S(=O)(=O)Nc1ccc(NC(=O)c2ccccc2C)cc1	none
CCOC(=O)C1CCN(C(=O)C2CCN(c3ncnc4c3nc3n4CCCCC3)CC2)CC1	none
C[C@@H]1CC2=C(C(=O)OC(C)(C)O2)[C@H](c2ccc(Cl)cc2)O1	none (no result: APJ agonist, CCR6 antagonist, APJ antagonist)
Cc1ccc(-n2c(SCC(=O)N(C)C3CCS(=O)(=O)C3)nc3ccccc3c2=O)c(C)c1 (stereo not drawn)	none
Cc1ccc(N(CC(=O)NCCSc2nc3ccccc3s2)S(=O)(=O)c2ccccc2)c(C)c1	EBI2 antag 45.6 | EBI2 conf inactive | EBI2 ag inactive | bGal counter inactive
COC(=O)CNC(=O)Cn1c(=O)n(Cc2ccc(F)cc2)c(=O)c2sccc21	none
S=C(NCC1CCCO1)N1CCN(c2nc(-c3ccc(Cl)cc3)cs2)CC1 (stereo not drawn)	EBI2 antag 86 | EBI2 conf 66 | EBI2 ag inactive | bGal counter inactive
Fc1ccc(NC(=S)Nc2cccc3ccccc23)cc1	none
C(=C\c1ccccc1)/CN1CCN(C(CCc2ccccc2)c2nnnn2C2CCCC2)CC1 (stereo not drawn)	EBI2 antag 51 (no result: APJ agonist, CCR6 antagonist, APJ antagonist) | EBI2 conf inactive | EBI2 ag inactive | bGal counter inactive
CCc1ccc(N2CC(C(=O)Nc3cc(C)ccc3F)CC2=O)cc1 (stereo not drawn)	EBI2 antag 52.7 | EBI2 conf inactive | EBI2 ag inactive | bGal counter inactive
CC12C=CC(=O)C=C1CCC1C2C(O)CC2(C)C1CCC2(O)C(=O)CO (stereo not drawn)	none (no result: APJ agonist, APJ antagonist)
CCOC(=O)N1CCN(C(=O)COc2ccc(Cl)c(C)c2)CC1	EBI2 antag 86 | EBI2 conf 54 | EBI2 ag inactive | bGal counter inactive
Cn1c(=O)c2c(ncn2CC(=O)Nc2cc(S(=O)(=O)N3CCCCC3)ccc2Cl)n(C)c1=O	none
CC(C)NC(=O)C1(C)CN(S(C)(=O)=O)CC(=O)N1CCCn1ccnc1 (stereo not drawn)	none (no result: CXCR6 inh, APJ agonist, CCR6 antagonist, APJ antagonist, hiPSC survival)
O=C(CNC(=O)C1CC(=O)N(c2cccc3ccccc23)C1)Nc1ccccc1Br (stereo not drawn)	none
CSCCC(NC(=O)c1ccc(Cl)cc1Cl)C(=O)N(C)Cc1nc2ccccc2c(=O)[nH]1 (stereo not drawn)	none
O=S(=O)(c1cccs1)N1CCN(CCOc2ccc(Cl)cc2)CC1	EBI2 antag 63.5 | EBI2 conf inactive | EBI2 ag inactive | bGal counter inactive
CCOC(=O)c1c(NC(=O)c2c(C(=O)O)cccc2[N+](=O)[O-])sc2c1CCCC2	none
COc1cc(/C=C2\N=C(C)OC2=O)cc(OC)c1OC	none
Cc1ccc(NCC(=O)c2ccc([N+](=O)[O-])cc2)cc1	none
O=C(CCC(=O)OCC(=O)c1ccc([N+](=O)[O-])cc1)Nc1ccccc1Cl	none
COc1ccc(N/C=C(\C#N)c2ccc(OCCCF)cc2)cc1	EBI2 antag 71.8 | EBI2 conf inactive | EBI2 ag inactive | bGal counter inactive
COc1ccc(OC)c(S(=O)(=O)N2CCN(CC(O)COc3ccccc3)CC2)c1 (stereo not drawn)	EBI2 antag 46 | EBI2 conf inactive | EBI2 ag inactive | bGal counter inactive
Cc1ccc(C(=O)COC(=O)c2cnccn2)cc1C	none (no result: CXCR6 inh, CCR6 antagonist, EBI2 antag, hiPSC survival)
O=C(CN1CCN(S(=O)(=O)c2cccc(Br)c2)CC1)NCCc1cccs1	EBI2 antag 38.8 | EBI2 conf inactive | EBI2 ag inactive | bGal counter inactive
CCc1ccc(N2CC(C(=O)Nc3ccc(S(=O)(=O)N4CCCCC4)cc3)CC2=O)cc1 (stereo not drawn)	EBI2 antag 80.6 | EBI2 conf 59.9 | EBI2 ag inactive | bGal counter inactive
CCCS(=O)(=O)N1CCN(C(=O)c2cccnc2)CC1	none
O=C(Nc1cccc(S(=O)(=O)N2CCCCC2)c1)C1CCN(C(=O)c2ccc(Cl)cc2)CC1	none
CCOC(=O)C1=C(O)/C(=C/c2ccccn2)SC1=Nc1ccc(Cl)cc1	EBI2 antag 88.2 | EBI2 conf 85.7 | EBI2 ag inactive | bGal counter inactive
CCCCn1nnnc1C(c1cc2ccccc2o1)N1CCCC1 (stereo not drawn)	none (no result: APJ agonist, CCR6 antagonist, APJ antagonist)
COc1ccc(OC)c(S(=O)(=O)N2CCN(c3ccccc3)CC2)c1	none
CCCCC(C(=O)NC1CCCC1)N(C(=O)c1snc(C(N)=O)c1N)c1ccc(C)cc1 (stereo not drawn)	EBI2 antag 50 | EBI2 conf inactive | EBI2 ag inactive | bGal counter inactive
Cc1ccc(NC(=O)N2CCN(C/C=C/c3ccccc3)CC2)cc1	EBI2 antag 45 | EBI2 conf inactive | EBI2 ag inactive | bGal counter inactive
CCCN1C(=O)c2ccc(C(=O)Nc3cc(C)on3)cc2C1=O	none
COc1ccc(N2CCN(C(=O)c3cc4c(C)nc5ccccc5c4o3)CC2)cc1	EBI2 antag 54 | EBI2 conf inactive | EBI2 ag inactive | bGal counter inactive

Screening data (PubChem BioAssay)
